In test [1] the test system is RPMI 8402. Put plainly: Cytotoxicity against human lymphoblast cell line RPMI 8402. The class given is functional, cell-based. Summed up:
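RPMI 8402 human lymphoblasts grown in suspension at 37 °C, 5% CO2, in RPMI with 10% heat-inactivated FBS, 2 mM L-glutamine, penicillin and streptomycin. Seeded at 2000 cells/well and exposed to drug continuously for 4 days. Viability read by MTT tetrazolium microtiter assay, giving IC50. Highest dose tested 25 µM.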

Test [2] concerns DNA topoisomerase 1 (Bos taurus). Put plainly: Effective concentration against Topoisomerase-I (purified from calf thymus gland) mediated DNA cleavage relative to Hoechst 33342.

Our source for the IC50 and REC values is ChEMBL document CHEMBL1129500, “Substituted 2,5'-Bi-1H-benzimidazoles: topoisomerase I inhibition and cytotoxicity” (J Med Chem, 1996).

By IC50 is commonly meant the concentration that gives 50% inhibition.

`N#Cc1ccc2[nH]c(-c3ccc4[nH]c(-c5cccc6ccccc56)nc4c3)nc2c1` showed an IC50 in test [1] of 650 nM. For the same compound, in test [2], the REC was found to be 10.
In test [1], `Cc1ccc(-c2nc3cc(-c4nc5cc(N6CCN(C)CC6)ccc5[nH]4)ccc3[nH]2)cc1` yielded an IC50 of 830 nM. In test [2], this compound gave an REC of 1.
`N#Cc1ccc2[nH]c(-c3ccc4[nH]c(-c5ccc6ccccc6c5)nc4c3)nc2c1` showed an IC50 in test [1] of 130 nM. For the same compound, the REC in test [2] was 10.
`CN1CCN(c2ccc3[nH]c(-c4ccc5[nH]c(-c6ccccc6)nc5c4)nc3c2)CC1`: the IC50 in test [1] came to 490 nM. Also, the REC in test [2] turned out to be 1.
Compound `NC(=O)c1ccc2[nH]c(-c3ccc4[nH]c(-c5cccc6ccccc56)nc4c3)nc2c1` yielded an IC50 in test [1] of 3700 nM. Also, the REC in test [2] was 20.
In the same order, the values of `NC(=O)c1ccc2[nH]c(-c3ccc4[nH]c(-c5ccccc5)nc4c3)nc2c1` are greater than 25000 nM and 10.
In the same order, the values of `NC(=O)c1ccc2[nH]c(-c3ccc4[nH]c(-c5ccc6ccccc6c5)nc4c3)nc2c1` are 740 nM and 100.
In the same order, the values of `Cc1ccccc1-c1nc2cc(-c3nc4cc(C#N)ccc4[nH]3)ccc2[nH]1` are 1200 nM and greater than 100.
For `Cc1cccc(-c2nc3cc(-c4nc5cc(N6CCN(C)CC6)ccc5[nH]4)ccc3[nH]2)c1`, the IC50 in test [1] was 360 nM. The compound also returned an REC in test [2] of 1.
As to `Cc1ccc(-c2nc3cc(-c4nc5cc(C#N)ccc5[nH]4)ccc3[nH]2)cc1`, inhibition in test [1] was half-maximal at 570 nM (IC50). In addition, the REC in test [2] was 1.
The corresponding values for `Cc1cccc(-c2nc3cc(-c4nc5cc(C(N)=O)ccc5[nH]4)ccc3[nH]2)c1` are 8200 nM and 100.
Compound `Cc1cccc(-c2nc3cc(-c4nc5cc(C#N)ccc5[nH]4)ccc3[nH]2)c1` gave an IC50 in test [1] of 860 nM. This compound displayed an REC in test [2] of 100.
In the same order, the values of `N#Cc1ccc2[nH]c(-c3ccc4[nH]c(-c5ccccc5)nc4c3)nc2c1` are greater than 25000 nM and greater than 100.
For the compound `Cc1ccc(-c2nc3cc(-c4nc5cc(C(N)=O)ccc5[nH]4)ccc3[nH]2)cc1`, the IC50 in test [1] is greater than 25000 nM. The compound also showed an REC in test [2] of 10.
The corresponding values for `Cc1ccccc1-c1nc2cc(-c3nc4cc(N5CCN(C)CC5)ccc4[nH]3)ccc2[nH]1` are 590 nM and 10.
In turn, `CN1CCN(c2ccc3[nH]c(-c4ccc5[nH]c(-c6cccc7ccccc67)nc5c4)nc3c2)CC1` came in with an IC50 in test [1] of 330 nM. Also, the REC in test [2] was 20.
In test [1], `Cc1ccccc1-c1nc2cc(-c3nc4cc(C(N)=O)ccc4[nH]3)ccc2[nH]1` registered an IC50 of 8200 nM. For the same compound, in test [2], the REC amounted to 100.
In the same order, the values of `CN1CCN(c2ccc3[nH]c(-c4ccc5[nH]c(-c6ccc7ccccc7c6)nc5c4)nc3c2)CC1` are 110 nM and 10.
